Test: Toxicity liver stage against HepG2, at 10uM
Type: cell-based
Design: test concentration 10 uM, cell line HepG2-A16-CD81EGFP
Conditions: human, HepG2-A16-CD81EGFP cells; read-out: INHIBITION
Outline: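 Uninfected HepG2-A16-CD81EGFP cells, 3 × 10^3 per well, 1536-well, plated on prespotted compound at 10 μM final, parasite-free screening media added to match infected plates; puromycin 10 μM positive, DMSO 0.5% negative; run in parallel with 48 h PbLuc assay at 37 °C, 5% CO2; viability by CellTiter-Glo luminescence, normalized to controls.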

| Compound | cytotoxicity at 10 µM |
| --- | --- |
| Cc1cc(C(=O)N2CCOC(c3nc(C)n[nH]3)C2)[nH]n1 (stereo not given) | -11.7% |
| O=C(O)c1cc(S(=O)(=O)Nc2cccc3c2OCCO3)ccc1F | 12.3% |
| CC(=O)NCC1CCCN(Cc2nc(Cc3ccccc3F)no2)C1 (stereo not given) | -11.1% |
| FC(F)(F)c1cc(C2CCCN(Cc3ccncc3)C2)n[nH]1 (stereo not given) | -52.8% |
| CC(C)c1nccc(N2CCN(CC(=O)N3CCOCC3)CC2)n1 | -8.68% |
| O=C(CC1CC1)N1C[C@@H]2CCN(c3cnccn3)C[C@@H]2C1 | 5.03% |
| COCCN1CCC2(CC1)CC(NC(=O)C1CC1)c1ccccc1O2 (stereo not given) | 1.67% |
| Cc1cc(C)c2nc(CN3CCC(CN)C3)cc(O)c2c1 (stereo not given) | -14.8% |
| CC(C)(CNC(=O)NCCOc1cccc(F)c1)C(N)=O | -8.93% |
| O=C(Nc1cccc(CNCc2csc(Br)c2)c1)C1CC1 | 7.97% |
| CC(C)CSCCCNC(=O)C1CCOCC1 | -3.65% |
| Cc1noc(C)c1CN(C)Cn1c(=O)n(C)c2ccccc21 | 5.25% |
| CN(C)c1nccc(C2CCN(C3CCCCC3O)CC2)n1 (stereo not given) | 1.98% |
| O=C(O)C(c1cccc2c1OCC2)N1CCC(N2CCSCC2)CC1 (stereo not given) | 6.14% |
| COc1cccc(CNc2cc(C)nc(-c3ccncc3)n2)c1OC | 46.5% |
| CC(C)(NC(=O)c1cnc(-c2ccccc2F)s1)C(N)=O | 6.96% |
| COc1cc(C2SCC(=O)Nc3n[nH]cc32)cc(OC)c1O (stereo not given) | 7.85% |
| Cn1cc(N2CCCC(Oc3ccc(F)cc3Cl)C2=O)cn1 (stereo not given) | -3.3% |
| Cn1cc(S(=O)(=O)NCC2CCN(C(=O)c3ccoc3)CC2)cn1 | -3.82% |
| Fc1ccccc1CN1CCCC(NC2CCOCC2)C1 (stereo not given) | 6.56% |
| CCNC(=O)CC1CC2(CCN(C(C)=O)CC2)c2cc(F)ccc21 (stereo not given) | 6.83% |
| CNC(=O)CC1CC2(CCN(c3ncccn3)CC2)c2ccccc21 (stereo not given) | 11.6% |
| CN1CCN(Cc2ccsc2)Cc2cccnc21 | -77.9% |
| CC(=O)NCC(Cc1cccc(F)c1)n1cccc1 (stereo not given) | -5.36% |
| O=C1CC[C@H]2[C@H](CCN2C(=O)C2CCCO2)N1CCN1CCCC1 (stereo not given in full) | -4.66% |
| c1ccc(Cc2n[nH]c(C3CCOC3)n2)cc1 (stereo not given) | 1.06% |
| Cc1ccc2c(c1)C(NC(=O)N(C)C)CC21CCN(CC2CC2)CC1 (stereo not given) | 4.44% |
| Cc1noc(C)c1CNC(=O)N1CCC(CN2CCC(C)CC2)CC1 | 6.62% |

| Compound | cytotoxicity at 10 µM |
| --- | --- |
| CCCOCCN1CCc2[nH]c(-c3ccc(OC)cc3)nc2C1 | -113% |
| CC(C)CCN1N=C(C(=O)N2CCCCCC2)S(=O)(=O)c2ccccc21 | 11.8% |
| CN(C)C(=O)N1CCC2(CC1)CCN(c1ncccn1)C2 | -1.05% |
| CN(Cc1ccc([S+](C)[O-])cc1)c1ccccn1 (stereo not given) | -7% |
| CC(=O)NC1CCCN(C(=O)NCc2cccnc2)C1 (stereo not given) | -10.5% |
| Cc1ccc(-c2cc(C(=O)N(C)Cc3noc4c3CCCC4)[nH]n2)o1 | -11% |
| O=C(NCC1CC1)c1nnc2ccc(Cl)cc2n1 | 0.318% |
| CCN1CC(C(=O)N2CCN(c3nsc4ccccc34)CC2)CCC1=O (stereo not given) | 16.2% |
| Cc1ccc(NC2CCN(C(=O)COC3CCCC3)CC2)nn1 | 2.31% |
| CCc1ccc(-c2ncc3c(n2)N(C)CCN(CCN(C)C)C3=O)cc1 | -9.52% |
| CCN(CC)C(=O)CC[C@@H]1CNC(=O)[C@@H]2C[C@H](NC(=O)C3CC3)CN12 | 5.76% |
| Cc1nonc1CN1CC[C@@](O)(C2CCOCC2)[C@H](C)C1 | 7.31% |
| Cn1cccc1C(=O)NCc1cn2c(n1)CN(Cc1ccccn1)CC2 | -115% |
| Cc1ccc(Oc2cc(F)ccc2O[C@@H]2CCC[C@@H](N)[C@H]2O)cc1 | -3.89% |
| NC(=O)NC(=O)CCSc1ccccc1Cl | 11.8% |
| CS(=O)(=O)NCCNC(=O)Cc1ccc(Br)s1 | -7.21% |
| CC(=O)NCC(=O)N1CCCC(C(=O)c2ccc(C(C)(C)C)cc2)C1 (stereo not given) | 5.78% |
| COc1ccc(CN2CCC3(CC(=O)N(c4cncnc4)C3)C2)cc1 (stereo not given) | 4.53% |
| CC(C)c1nc2n(n1)CC(Nc1ncnc3c1CCC3)CC2 (stereo not given) | -49.1% |
| Cc1cccc(C(=O)N2CCC3(CCN(c4cnn(C)c4)C3=O)C2)n1 (stereo not given) | 5.05% |
| COCCC(=O)N1CCC2(CC1)CC(c1ccccc1)CN(C1CC1)C2 (stereo not given) | -0.173% |
| COc1ccc(N2CCN(Cc3noc(CC(C)C)n3)C(C)C2=O)cc1 (stereo not given) | 4.11% |
| CCCc1nc(C(=O)NCCCn2nnc3ccccc32)cs1 | -14% |
| Cc1cnc(C)c(N2CCCC(CC3CC3)(C(=O)O)C2)n1 (stereo not given) | -6.09% |
| CCS(=O)(=O)Nc1ccn(Cc2ccc(F)cc2Cl)n1 | 3.18% |
| Cc1cc(NC(N)=O)ccc1C(=O)N(C)C | 12.2% |
| CCOCCCn1c(NC(=O)c2ccc(C)nc2)nc2ccccc21 | -6.95% |

From ChEMBL document CHEMBL4513216, “Probing the Open Global Health Chemical Diversity Library for Multistage-Active Starting Points for Next-Generation Antimalarials” (ACS Infect Dis, 2020)
